# Measurements reported in the M2OR odorant receptor database.
# Assays:
# Settings in all cases: stereoisomer not certain
# O5AN1 = test system: T1, O5AN1
# T1 sequence (whole entry): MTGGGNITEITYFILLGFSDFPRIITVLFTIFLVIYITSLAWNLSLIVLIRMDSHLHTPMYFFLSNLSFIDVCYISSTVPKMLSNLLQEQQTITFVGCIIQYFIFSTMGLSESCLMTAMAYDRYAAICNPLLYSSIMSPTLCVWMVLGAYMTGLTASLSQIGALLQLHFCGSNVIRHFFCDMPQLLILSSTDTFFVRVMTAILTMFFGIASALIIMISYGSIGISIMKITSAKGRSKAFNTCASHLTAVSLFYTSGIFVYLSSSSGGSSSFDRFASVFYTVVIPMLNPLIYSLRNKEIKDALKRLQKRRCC
# How it was run: (§1)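 Assay methods differ from source to source, frequently being transient luciferase assays in mammalian cell lines. For each receptor–molecule pair, the label responsive (active) applies when the original authors judged the measured signal statistically different from baseline, and non-responsive (inactive) applies otherwise.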
# OR10A2 (Homo sapiens) = target: T2, OR10A2 (Homo sapiens) (UniProt Q9H208)
# T2 sequence (whole entry): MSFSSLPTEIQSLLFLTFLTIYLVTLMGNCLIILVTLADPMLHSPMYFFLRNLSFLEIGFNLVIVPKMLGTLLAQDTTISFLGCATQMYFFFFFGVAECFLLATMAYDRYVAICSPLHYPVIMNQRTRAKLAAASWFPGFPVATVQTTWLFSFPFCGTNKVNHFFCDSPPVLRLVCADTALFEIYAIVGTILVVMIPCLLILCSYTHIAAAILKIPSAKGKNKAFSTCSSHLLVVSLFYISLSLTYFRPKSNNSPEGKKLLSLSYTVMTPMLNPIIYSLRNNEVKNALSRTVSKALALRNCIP
# How it was run: as §1
# OR10A4 (Homo sapiens) = target: T3, OR10A4 (Homo sapiens) (UniProt Q9H209)
# T3 sequence (whole entry): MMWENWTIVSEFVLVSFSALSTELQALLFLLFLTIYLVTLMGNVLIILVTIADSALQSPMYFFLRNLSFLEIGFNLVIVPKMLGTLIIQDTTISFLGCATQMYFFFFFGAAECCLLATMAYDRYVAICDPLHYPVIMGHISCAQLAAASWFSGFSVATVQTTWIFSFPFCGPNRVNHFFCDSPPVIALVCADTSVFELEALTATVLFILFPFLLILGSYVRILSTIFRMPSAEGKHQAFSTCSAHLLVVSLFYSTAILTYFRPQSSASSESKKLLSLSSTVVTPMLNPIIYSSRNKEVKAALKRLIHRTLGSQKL
# How it was run: as §1
# OR10A5 (Homo sapiens) = target: T4, OR10A5 (Homo sapiens) (UniProt Q9H207)
# T4 sequence (whole entry): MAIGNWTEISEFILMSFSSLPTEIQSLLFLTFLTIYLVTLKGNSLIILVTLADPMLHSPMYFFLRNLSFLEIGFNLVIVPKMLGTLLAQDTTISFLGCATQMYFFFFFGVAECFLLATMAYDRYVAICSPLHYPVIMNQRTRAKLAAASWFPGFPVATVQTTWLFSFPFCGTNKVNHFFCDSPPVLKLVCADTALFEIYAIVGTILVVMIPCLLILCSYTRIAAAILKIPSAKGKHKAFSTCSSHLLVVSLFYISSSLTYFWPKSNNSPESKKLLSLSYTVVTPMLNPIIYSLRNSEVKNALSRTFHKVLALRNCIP
# How it was run: as §1
# OR10A6 (Homo sapiens) = target: T5, OR10A6 (Homo sapiens) (UniProt Q8NH74)
# T5 sequence (whole entry): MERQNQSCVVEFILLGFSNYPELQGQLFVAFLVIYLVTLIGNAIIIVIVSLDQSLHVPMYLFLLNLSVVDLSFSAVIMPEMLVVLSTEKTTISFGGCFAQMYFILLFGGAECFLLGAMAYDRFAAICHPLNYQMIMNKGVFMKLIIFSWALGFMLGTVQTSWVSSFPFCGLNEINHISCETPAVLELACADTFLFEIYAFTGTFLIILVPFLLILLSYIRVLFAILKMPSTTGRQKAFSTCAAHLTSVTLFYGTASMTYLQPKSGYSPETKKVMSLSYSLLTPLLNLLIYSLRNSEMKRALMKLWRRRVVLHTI
# How it was run: as §1
# OR10A7 (Homo sapiens) = target: T6, OR10A7 (Homo sapiens) (UniProt Q8NGE5)
# T6 sequence (whole entry): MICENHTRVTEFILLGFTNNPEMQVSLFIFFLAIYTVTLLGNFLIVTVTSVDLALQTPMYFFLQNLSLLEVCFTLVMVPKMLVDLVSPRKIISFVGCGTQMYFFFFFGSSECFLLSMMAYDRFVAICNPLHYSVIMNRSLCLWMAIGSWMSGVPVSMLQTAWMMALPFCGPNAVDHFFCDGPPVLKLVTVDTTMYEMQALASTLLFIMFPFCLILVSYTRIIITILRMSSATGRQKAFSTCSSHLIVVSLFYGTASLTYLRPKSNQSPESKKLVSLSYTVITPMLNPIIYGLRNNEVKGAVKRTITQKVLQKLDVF
# How it was run: as §1
# OR10AC1 (Homo sapiens) = OR10AC1 (Homo sapiens) (UniProt Q8NH08)
# How it was run: as §1
# OR10AD1 (Homo sapiens) = target: T7, OR10AD1 (Homo sapiens) (UniProt Q8NGE0)
# T7 sequence (whole entry): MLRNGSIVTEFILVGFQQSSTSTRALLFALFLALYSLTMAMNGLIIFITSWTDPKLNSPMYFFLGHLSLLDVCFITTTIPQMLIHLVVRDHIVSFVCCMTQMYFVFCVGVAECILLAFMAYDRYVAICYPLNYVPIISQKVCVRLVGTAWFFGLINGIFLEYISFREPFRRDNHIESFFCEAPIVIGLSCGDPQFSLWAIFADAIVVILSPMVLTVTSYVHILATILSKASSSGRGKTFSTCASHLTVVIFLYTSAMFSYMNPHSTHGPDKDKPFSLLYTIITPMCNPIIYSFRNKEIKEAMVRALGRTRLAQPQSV
# How it was run: as §1
# OR10AG1 (Homo sapiens) = target: T8, OR10AG1 (Homo sapiens) (UniProt Q8NH19)
# T8 sequence (whole entry): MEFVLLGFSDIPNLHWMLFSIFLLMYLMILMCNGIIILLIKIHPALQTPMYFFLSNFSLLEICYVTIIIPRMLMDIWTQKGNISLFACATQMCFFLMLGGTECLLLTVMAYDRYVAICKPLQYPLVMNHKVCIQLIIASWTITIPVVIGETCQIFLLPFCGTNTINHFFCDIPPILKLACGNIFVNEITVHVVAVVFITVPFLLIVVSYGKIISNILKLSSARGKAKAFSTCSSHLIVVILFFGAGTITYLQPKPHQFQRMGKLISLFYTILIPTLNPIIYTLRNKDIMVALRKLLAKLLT
# How it was run: as §1
# OR10C1 (Homo sapiens) = target: T9, OR10C1 (Homo sapiens) (UniProt Q96KK4)
# T9 sequence (whole entry): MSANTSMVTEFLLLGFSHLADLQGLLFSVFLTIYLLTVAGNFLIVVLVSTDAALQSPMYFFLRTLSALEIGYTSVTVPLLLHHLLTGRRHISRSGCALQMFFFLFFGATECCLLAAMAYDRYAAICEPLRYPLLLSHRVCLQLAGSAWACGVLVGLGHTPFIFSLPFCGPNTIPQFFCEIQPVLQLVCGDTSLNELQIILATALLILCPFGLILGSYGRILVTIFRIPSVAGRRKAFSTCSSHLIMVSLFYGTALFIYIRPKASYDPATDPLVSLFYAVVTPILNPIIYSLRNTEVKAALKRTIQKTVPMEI
# How it was run: as §1
# OR10AC1 (Homo sapiens), sequence (Q8NH08 whole entry): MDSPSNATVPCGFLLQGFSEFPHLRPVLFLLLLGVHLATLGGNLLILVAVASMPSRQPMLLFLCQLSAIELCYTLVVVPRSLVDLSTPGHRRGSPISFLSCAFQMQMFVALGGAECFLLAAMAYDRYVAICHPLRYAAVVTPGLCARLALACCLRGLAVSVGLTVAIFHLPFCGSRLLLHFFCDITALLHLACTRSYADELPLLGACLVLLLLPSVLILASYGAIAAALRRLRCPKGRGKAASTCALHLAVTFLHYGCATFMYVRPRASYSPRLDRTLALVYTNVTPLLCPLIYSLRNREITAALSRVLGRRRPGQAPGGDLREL
Compound,odorant receptor agonist call (O5AN1),odorant receptor agonist call (OR10A2 (Homo sapiens)),odorant receptor agonist call (OR10A4 (Homo sapiens)),odorant receptor agonist call (OR10A5 (Homo sapiens)),odorant receptor agonist call (OR10A6 (Homo sapiens)),odorant receptor agonist call (OR10A7 (Homo sapiens)),odorant receptor agonist call (OR10AC1 (Homo sapiens)),odorant receptor agonist call (OR10AD1 (Homo sapiens)),odorant receptor agonist call (OR10AG1 (Homo sapiens)),odorant receptor agonist call (OR10C1 (Homo sapiens))
CC(=O)c1c(C)c([N+](=O)[O-])c(C(C)(C)C)c([N+](=O)[O-])c1C,active,inactive,inactive,inactive,inactive,inactive,inactive,inactive,inactive,inactive
CCCCCCCC(=O)CCCCCCC,inactive,,,,,,,,,
